# From ChEMBL document CHEMBL3856201, “5,10b-Ethanophenanthridine amaryllidaceae alkaloids inspire the discovery of novel bicyclic ring systems with activity against drug resistant cancer cells” (2016)
# The source made the active and inactive calls. The rule behind the calls is not given here.
# Key:
# [1] = Antiproliferative activity against human MES-SA cells after 48 to 96 hrs by MTT assay; type: functional
# Procedure, shortened: (§1)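 Parent MES-SA and MES-SA/Dx5 uterine sarcoma cells were grown in RPMI-1640 with 10% FBS. The Dx5 line was kept in 500 nM doxorubicin after stepwise selection from 100 nM in twofold steps, about 2 passages per step. MTT assay used 0.001–100 µM compound for 48–96 h, with 0.1% DMSO and 1 µM phenyl arsine oxide controls. The ratio is the Dx5 GI50 divided by the parent GI50.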
# [2] = Antiproliferative activity against patient-derived paclitaxel-resistant NCI-H2073 cells after 48 to 96 hrs by MTT assay; type: functional; details: Homo sapiens
# [3] = test system: NCI-H1993; assay: Potentiation of paclitaxel-induced cytotoxicity against patient-derived paclitaxel-sensitive NCI-H1993 cells assessed as reduction in cell viability up to 100 uM after 96 hrs by Celltiter-Glo luminescent assay; type: functional, cell-based; details: Homo sapiens
# Procedure, shortened: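 NCI-H1993 cells were seeded at 4×10^3 per well and grown 24 h. […] Viability was read by CellTiter-Glo luminescence. Predicted additivity was calculated by Bliss independence, Exy = Ex + Ey − ExEy.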
# [4] = Inhibition of cap/HCV-mediated translation in mouse Krebs2 cell free extract expressing FF/HCV/Ren mRNA reporter transcript assessed as reduction in luciferase production at 50 uM relative to control; type: functional
# Procedure, shortened: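 Krebs-2 translation extracts were programmed with bicistronic FF/HCV/Ren mRNA and incubated with compound at 50 µM or vehicle (0.5% DMSO). Firefly (cap) and Renilla (HCV IRES) luciferase activities were expressed relative to the DMSO control, from 2 independent translation reactions, as mean with error of the mean. Reference inhibitors were 1 µM hippuristanol and 10 µM anisomycin.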
# [5] = Antiproliferative activity against drug-resistant human U251 cells after 48 to 96 hrs by MTT assay; type: functional; details: U-251
# Procedure, shortened: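 U251 cells were kept in 10% MEM with glutamine, gentamicin and penicillin-streptomycin at 37 °C and 5% CO2. After seeding they were grown 24–72 h and then given compounds at 0.001–100 µM (from 100 or 50 mM DMSO stocks) for 48–96 h. Viability was read by MTT. Vehicle control was 0.1% DMSO; 1 µM phenyl arsine oxide served as positive control. The result is the average 50%-viability-reducing concentration.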
# [6] = Antiproliferative activity against human MCF7 cells after 48 hrs by MTT assay; type: functional; details: MCF7, 48 h
# Procedure, shortened: (§2)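 HeLa cells were cultured in DMEM + 10% FBS and MCF-7 cells in RPMI + 10% FBS, both at 37 °C under 5% CO2. Compounds were diluted from DMSO stocks and applied for 48 h. Viability was read by MTT relative to DMSO control. The value is the concentration reducing viability by 50%, ±SD from two independent experiments of 4 replicates each.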
# [7] = Antiproliferative activity against drug-resistant human A549 cells after 48 to 96 hrs by MTT assay; type: functional
# Procedure, shortened: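 A549 cells grown in RPMI with 10% heat-inactivated FBS, 4 mM glutamine and antibiotics at 37 °C under 5% CO2. Compounds came from 100 or 50 mM DMSO stocks and were tested at 0.001–100 µM for 48–96 h. Read-out was MTT. The value is the mean concentration giving 50% viability loss, with varied replicate numbers. Controls were 0.1% DMSO (negative) and 1 µM phenyl arsine oxide (positive).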
# [8] = species: Oryctolagus cuniculus; assay: Inhibition of cap/HCV-mediated translation in rabbit reticulocyte lysate expressing FF/HCV/Ren mRNA reporter transcript assessed as reduction in luciferase production at 50 uM after 1 hr relative to control; type: functional
# Procedure, shortened: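 Rabbit reticulocyte lysate was programmed with bicistronic FF/HCV/Ren mRNA and incubated with compound (50 µM) or 0.5% DMSO vehicle. Firefly and Renilla luciferase activities were expressed relative to the DMSO control. Two independent translation reactions, reported with error of the mean.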
# [9] = Antiproliferative activity against drug-sensitive human Hs683 cells after 48 to 96 hrs by MTT assay; type: functional; details: Hs 683
# Procedure, shortened: (§3)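 MTT read-out. T98G and Hs683 cells were grown in DMEM with 10% FBS, glutamine, gentamicin and penicillin-streptomycin at 37 °C and 5% CO2. Compounds came from 100 or 50 mM DMSO stocks and were tested at 0.001–100 µM for 48–96 h. Controls were 0.1% DMSO (negative) and 1 µM phenyl arsine oxide (positive). The value is the mean concentration giving 50% viability loss; replicate number varied.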
# [10] = Antiproliferative activity against human HeLa cells after 48 hrs by MTT assay; type: functional; procedure, shortened: as §2
# [11] = Antiproliferative activity against drug-resistant human U373 cells after 48 to 96 hrs by MTT assay; type: functional, U-373MG ATCC; details: U373 MG
# Procedure, shortened: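 Culture was RPMI with 10% heat-inactivated FBS plus glutamine and antibiotics for U373 cells. Compound exposure was 0.001–100 µM for 48–96 h, with 0.1% DMSO and 1 µM phenyl arsine oxide as controls. The MTT assay gave the average concentration cutting viability by 50%; replicate numbers varied.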
# [12] = Antiproliferative activity against patient-derived TMZ-resistant GBM 031810 cells over-expressing MGMT after 48 to 96 hrs by MTT assay; type: functional; details: Homo sapiens
# [13] = Antiproliferative activity against human MES-SA/Dx5 cells after 48 to 96 hrs by MTT assay; type: functional; procedure, shortened: as §1
# [14] = test system: HeLa S3; assay: Inhibition of translation in human HeLaS3 assessed as increase in eIF2alpha phosphorylation at 50 uM after 1 hr by Western blot analysis; type: functional
# Procedure, shortened: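 HeLa S3 cells were exposed to 50 µM compound for 1 h. Extracts were resolved by SDS-PAGE and transferred to PVDF. Western blots were probed for phospho-eIF2α, pan-eIF2α and eEF2.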
# [15] = Antiproliferative activity against patient-derived TMZ-sensitive GBM 090909 cells after 48 to 96 hrs by MTT assay; type: functional; details: Homo sapiens
# Procedure, shortened: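 Primary GBM neurosphere cultures came from resected patient tumour. Tissue was minced, dissociated with 100 U/mL collagenase in neurobasal medium for 30 min at 37 °C, filtered through 70 µm, spun at 200 × g for 5 min, and grown in ultra-low attachment wells in neurobasal medium with B27. Compounds were applied at 0.001–100 µM for 48–96 h. MTT gave the average 50%-viability concentration.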
# [16] = Antiproliferative activity against drug-resistant human U87 cells after 48 to 96 hrs by MTT assay; type: functional, U-87MG ATCC; details: U-87 MG
# Procedure, shortened: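 U87 cells grown in DMEM with glutamine, gentamicin and penicillin-streptomycin (37 °C, 95% humidity, 5% CO2) were seeded and then treated with 0.001–100 µM compound for 48–96 h. Readout was MTT. Controls were 0.1% DMSO and 1 µM phenyl arsine oxide. The value is the average concentration reducing viability 50%.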
# [17] = Antiproliferative activity against patient-derived paclitaxel-sensitive NCI-H1993 cells after 48 to 96 hrs by MTT assay; type: functional; details: Homo sapiens
# [18] = Antiproliferative activity against drug-resistant human T98G cells after 48 to 96 hrs by MTT assay; type: functional; procedure, shortened: as §3
# [19] = test system: HeLa S3; assay: Inhibition of translation in human HeLaS3 assessed as induction of dis-aggregation of polysomes at 50 uM after 1 hr by UV-based […] method; type: functional
# Procedure, shortened: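 HeLa S3 cells were exposed to 50 µM compound for 1 h, then analysed by polysome profiling against a DMSO-treated control profile.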
compound,measurement,setting,value
O=C1C=C[C@]23CC[N@](Cc4c2sc2ccccc42)[C@H]3C1,GI50,[1],5 µM
same,GI50,[2],11 µM
same,Activity,[3],Active
same,inhibition at 50 µM,[4],25%
same,GI50,[5],1 µM
same,GI50,[6],5 µM
same,GI50,[7],9 µM
same,inhibition,[8],25%
same,GI50,[9],3 µM
same,GI50,[10],8 µM
same,GI50,[11],2 µM
same,GI50,[12],1 µM
same,GI50,[13],7 µM
same,inhibition,[14],Active
same,GI50,[15],5 µM
same,GI50,[16],2 µM
same,GI50,[17],3 µM
same,GI50,[18],7 µM
same,inhibition,[19],Active
